Values belong to the compound of their own block, whether it stands above or below them.
Tests used:
[1] = Partition coefficient (logP) (HPLC); format: physicochemical; settings: octanol/water
[2] = Acid dissociation constant was determined; format: ADME
[3] = target: T1, Potassium voltage-gated channel subfamily A member 3 (Homo sapiens, UniProt P22001); test: Concentration inhibiting [125I]ChTX (charybdotoxin) binding to N-type potassium channel.
[4] = target: T1, Potassium voltage-gated channel subfamily A member 3; test: Inhibition of outward potassium currents (IKn) in human T-lymphocyte N-type potassium channels.; format: functional
Procedure, shortened: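 Whole-cell patch clamp held at -80 mV, with 150 ms steps to 30 mV once per minute and stabilization for >6 min. Test agent was perfused at one fixed concentration per cell for 6 min. The first pulse gave closed-channel block and the next gave open-channel block. Peak outward current was compared with predrug current as percent blocked. IC50 was fitted from n > 9 data points.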

[5] = Inhibition of [3H]dofetilide binding to guinea pig cardiac potassium (K+) channels.; parameters: species or system Cavia porcellus
Procedure, shortened: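 Radioligand binding of [3H]dofetilide to guinea pig cardiac myocytes, run by a previously published method. The IC50 is reported as the mean of at least two determinations.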

Cavia porcellus [6] = organism: Cavia porcellus; test: Inhibition of [3H]dofetilide binding to cardiac potassium (K+) channels at 400 nM
Cavia porcellus [7] = organism: Cavia porcellus; test: Inhibition of [3H]dofetilide binding to guinea pig cardiac myocytes potassium (K+) channels at 400 nM

T1 sequence (P22001 whole entry): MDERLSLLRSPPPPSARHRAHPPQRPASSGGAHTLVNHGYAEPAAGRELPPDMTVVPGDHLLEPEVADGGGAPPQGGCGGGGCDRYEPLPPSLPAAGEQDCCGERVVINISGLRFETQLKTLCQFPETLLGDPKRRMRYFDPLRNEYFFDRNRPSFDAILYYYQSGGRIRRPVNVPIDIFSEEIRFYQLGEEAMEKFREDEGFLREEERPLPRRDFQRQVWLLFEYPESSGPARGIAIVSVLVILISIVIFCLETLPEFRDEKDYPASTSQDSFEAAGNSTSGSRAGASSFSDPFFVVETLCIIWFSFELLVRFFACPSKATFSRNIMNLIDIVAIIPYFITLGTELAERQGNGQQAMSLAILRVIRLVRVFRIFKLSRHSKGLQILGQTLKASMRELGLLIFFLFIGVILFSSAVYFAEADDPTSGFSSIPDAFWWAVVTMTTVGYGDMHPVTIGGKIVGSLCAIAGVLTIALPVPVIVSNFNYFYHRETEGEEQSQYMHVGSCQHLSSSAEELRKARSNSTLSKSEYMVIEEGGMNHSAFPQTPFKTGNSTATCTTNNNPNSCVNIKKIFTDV

SMILES: CCCCCCNc1cc[n+](-c2ccccc2)c2c(-c3ccccc3)cccc12
logP [1]: 3.89
pKa [2]: 9.58
IC50 [3]: 930 nM

SMILES: CCCCCCNc1cc[n+](C)c2c(-c3ccccc3)cccc12
IC50 [3]: 240 nM
IC50 [4]: 602 nM
IC50 [5]: 223 nM

SMILES: CNCCC/N=c1\ccn(Cc2cccc(Cl)c2)c2cc(Cl)ccc12
IC50 [3]: > 30000 nM

SMILES: CCCCC/N=c1\ccn(C2CCc3ccccc32)c2cc(Cl)ccc12 (stereo not given)
IC50 [3]: 2300 nM
IC50 [5]: 870 nM

IC50 [5]: 57 nM
SMILES: CCN(CC)CC/N=c1\ccn(Cc2ccccc2Cl)c2cc(Cl)ccc12

IC50 [5]: 210 nM
SMILES: CCCCCC/N=c1\ccn(Cc2ccccc2)c2c(OC)cccc12

SMILES: Clc1ccc(/N=c2\ccn(Cc3ccccc3Cl)c3cc(Cl)ccc23)c(Cl)c1
IC50 [3]: > 30000 nM
IC50 [4]: > 10000 nM
IC50 [5]: > 30000 nM

SMILES: O=C(O)CC/N=c1\ccn(Cc2ccccc2Cl)c2cc(Cl)ccc12
IC50 [3]: > 10000 nM

SMILES: CCCC/N=c1\ccn(CCCc2ccccc2)c2cc(Cl)ccc12
logP [1]: 3.82
pKa [2]: 11.4
IC50 [3]: 471 nM

IC50 [5]: 310 nM
SMILES: CCCCC/N=c1\ccn(Cc2ccc(Cl)cc2)c2c(F)cccc12

SMILES: CCCCC/N=c1\ccn(Cc2ccccc2)c2cc(Cl)ccc12
IC50 [4]: 250 nM
IC50 [5]: 1300 nM

SMILES: C[N+](C)(C)CCC/N=c1\ccn(Cc2ccccc2Cl)c2cc(Cl)ccc12
IC50 [3]: > 30000 nM
IC50 [4]: > 10000 nM

SMILES: CCCCCC/N=c1\ccn(Cc2ccccc2)c2ccc(OC)cc12
IC50 [3]: 47 nM
IC50 [4]: 267 nM
IC50 [5]: 680 nM

SMILES: CCCCCC/N=c1\ccn(Cc2ccccc2)c2ccccc12
IC50 [3]: 164 nM
IC50 [4]: 1050 nM

SMILES: CCCCCC/N=c1\ccn(Cc2ccc(OC)cc2)c2cc(Cl)ccc12
IC50 [3]: 88 nM
IC50 [4]: 329 nM

SMILES: CCCCC/N=c1\ccn(Cc2ccc(Cl)cc2)c2cc(C(F)(F)F)ccc12
IC50 [3]: 239 nM
IC50 [5]: 90 nM

SMILES: CCCC/N=c1\ccn(Cc2ccccc2)c2cc(Cl)ccc12
IC50 [3]: 198 nM
IC50 [4]: 2620 nM
inhibition (Cavia porcellus [6]): 24%

SMILES: CC(C)CCCC(C)/N=c1\ccn(Cc2ccccc2)c2cc(Cl)ccc12 (stereo not given)
IC50 [3]: 817 nM
IC50 [4]: 1680 nM
IC50 [5]: 175 nM

SMILES: CCCCCCOc1ccc(Cc2ccccc2)c2ccccc12
IC50 [3]: > 5000 nM

SMILES: CCCCCC/N=c1\ccn(Cc2ccccc2Cl)c2cc(Cl)ccc12
IC50 [3]: 190 nM
IC50 [4]: 216 nM
IC50 [5]: 780 nM

SMILES: Clc1ccc2/c(=N/C34CC5CC(CC(C5)C3)C4)ccn(Cc3ccccc3)c2c1
IC50 [3]: 1170 nM
IC50 [5]: 157 nM

SMILES: CCCCCC/N=c1\ccn(Cc2ccccc2)c2cc(Cl)ccc12
pKa [2]: 11.5
IC50 [3]: 32 nM
IC50 [4]: 335 nM
IC50 [5]: 820 nM

SMILES: CCCCC/N=c1\ccn(Cc2ccc(Cl)cc2)c2ccc(C(F)(F)F)cc12
IC50 [3]: 340 nM
IC50 [4]: 213 nM
IC50 [5]: 140 nM

SMILES: CCCCCCCC/N=c1\ccn(Cc2ccccc2)c2cc(Cl)ccc12
IC50 [3]: 280 nM
IC50 [4]: 351 nM
IC50 [5]: 2400 nM

SMILES: CCCCCCC/N=c1\ccn(Cc2ccccc2)c2cc(Cl)ccc12
IC50 [3]: 117 nM
IC50 [4]: 249 nM
IC50 [5]: 2500 nM

SMILES: Clc1ccc(C/N=c2\ccn(Cc3ccccc3Cl)c3cc(Cl)ccc23)c(Cl)c1
IC50 [3]: 550 nM
IC50 [4]: 259 nM
IC50 [5]: 2380 nM

SMILES: N=c1ccn(Cc2ccccc2)c2cc(Cl)ccc12
IC50 [3]: > 8000 nM

SMILES: CCCCCCOc1cc[n+](Cc2ccccc2)c2cc(Cl)ccc12
logP [1]: 3.62
pKa [2]: 11.2
IC50 [3]: 828 nM

SMILES: CCCCCC/N=c1\ccn(Cc2ccc(Cl)cc2)c2cc(Cl)ccc12
IC50 [3]: 100 nM
IC50 [5]: 3230 nM

SMILES: C/N=c1\ccn(Cc2ccccc2)c2cc(Cl)ccc12
IC50 [3]: > 5000 nM
inhibition (Cavia porcellus [7]): 24%

SMILES: CCCCCCNc1cc[n+](-c2ccccc2)c2c(-c3ccccc3)cc(OC)cc12
logP [1]: 3.73
IC50 [3]: 240 nM

SMILES: CCCCCC/N=c1\ccn(Cc2ccc(Cl)c(Cl)c2)c2cc(Cl)ccc12
logP [1]: 4.64
pKa [2]: 11.5
IC50 [3]: 310 nM
IC50 [4]: 231 nM
IC50 [5]: > 3500 nM

SMILES: CC(C)C/N=c1\ccn(Cc2ccccc2)c2cc(Cl)ccc12
IC50 [3]: 206 nM
IC50 [5]: 2000 nM

SMILES: CCC/N=c1\ccn(Cc2ccccc2)c2cc(Cl)ccc12
IC50 [3]: 544 nM
IC50 [4]: 3160 nM

IC50 [5]: 1990 nM
SMILES: CCCCC/N=c1\ccn(Cc2ccc(Cl)cc2)c2ccc(OC)cc12
